The subject of data set [1] is Leishmania infantum. The data set is described as follows: Antileishmanial activity against Leishmania infantum amastigote form assessed as parasite growth inhibition at 50 uM after 72 hrs by steady-Glo reagent based assay relative to control. Type of data set: functional. The following applies: read-out: GI. Summed up:
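Intramacrophage L. infantum amastigotes in THP-1-derived macrophages, tested at 50 μM or in dose-response. Plates held 72 h at 37 °C, 5% CO2. Medium was replaced by PBS, macrophages lysed, and parasites read by Steady-Glo luminescence. High-content imaging gave host cell number, infection ratio (infected/total cells) and parasites per infected cell. Values are means of at least two independent experiments.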

Data set [2] is described as follows: Cytotoxicity against human WI38 cells assessed as growth inhibition at 10 uM after 48 hrs by CellTiter-Glo assay relative to control; values are per cent of control. As to conditions: WI38 cells. (In ATP-based viability assays light output follows the ATP content of the culture.)
Data set [3] has as its target Aurora kinase B (Homo sapiens, UniProt Q96GD4). The data set is described as follows: Inhibition of recombinant full-length human aurora B kinase expressed in baculovirus system at 10 uM using MBP as substrate incubated for 45 mins by ADP-glo kinase assay. The following applies: probe MBP. A digest of the protocol: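 Aurora B activity measured as ADP formation via coupled luciferase ADP-Glo luminescence; single-point at 10 μM, triplicate.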
A general note: In ADP-Glo the light output rises with the ADP produced.

Data set [4] in a line: Cytotoxicity against human THP1 cells assessed as viable cells at 100 uM after 72 hrs by MTT assay relative to control. The data set is classed as cell-based, THP-1. As to conditions: read-out: Activity. Summed up:
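THP-1-derived macrophages exposed to compounds for 72 h, tested at 100 μM or in dose-response; viability read by MTT colorimetric assay.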

Data set [5] addresses CYP2C9 (Homo sapiens, UniProt P11712). The data set is described as follows: Inhibition of human microsomal CYP2C9 expressed in baculovirus infected BTI-TN-5B1-4 cells at 10 uM incubated for 30 mins by luciferase assay relative to control. Type of data set: ADME. Summed up:
(§1)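 CYP1A2, 2C9, 2C19, 2D6 and 3A4 in microsomes from baculovirus-infected insect cells, each with a P450-Glo luminogenic substrate. Inhibition read as loss of light; single-point at 10 μM, triplicate.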

Data set [6] concerns the target CYP2D6 (Homo sapiens, UniProt P10635). The data set is described as follows: Inhibition of human microsomal CYP2D6 expressed in baculovirus infected BTI-TN-5B1-4 cells at 10 uM incubated for 30 mins by luciferase assay relative to control. Type of data set: ADME. Summed up:
as §1

In data set [7] the test system is Trypanosoma brucei. As to the kind of experiment: Potentiation of methotrexate-induced antitrypanosomal activity against Trypanosoma brucei Lister 427 bloodstream form at 10 uM after 72 hrs by resazurin dye-based assay relative to control. Type of data set: functional. A general note: The colour change of resazurin is a common sign of viable cells or microbes.
Data set [8] deals with T1, CYP1A2 (Homo sapiens, UniProt P05177).
T1 sequence (P05177 whole entry): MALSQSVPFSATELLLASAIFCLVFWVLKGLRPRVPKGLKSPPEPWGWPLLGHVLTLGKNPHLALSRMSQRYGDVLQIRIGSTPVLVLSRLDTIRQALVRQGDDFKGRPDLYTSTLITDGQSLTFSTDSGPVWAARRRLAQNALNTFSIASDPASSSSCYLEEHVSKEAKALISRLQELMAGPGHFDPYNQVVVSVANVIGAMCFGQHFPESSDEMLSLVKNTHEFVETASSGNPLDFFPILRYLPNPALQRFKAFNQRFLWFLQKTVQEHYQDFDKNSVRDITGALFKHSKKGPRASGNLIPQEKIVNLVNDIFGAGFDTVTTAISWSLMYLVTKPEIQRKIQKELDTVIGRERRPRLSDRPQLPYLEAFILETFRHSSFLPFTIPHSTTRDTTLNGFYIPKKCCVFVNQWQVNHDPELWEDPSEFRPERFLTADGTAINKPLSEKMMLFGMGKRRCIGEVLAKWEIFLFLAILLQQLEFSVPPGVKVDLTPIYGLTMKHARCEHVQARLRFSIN
The data set is described as follows: Inhibition of human microsomal CYP1A2 expressed in baculovirus infected BTI-TN-5B1-4 cells at 10 uM incubated for 30 mins by luciferase assay relative to control. Type of data set: ADME. Summed up: as §1

Data set [9] concerns Trypanosoma cruzi. The data set is described as follows: Antitrypanosomal activity against Trypanosoma cruzi amastigote form infected in human U2OS cells assessed as parasite growth inhibition at 50 uM after 72 hrs relative to control. The data set is classed as functional. The following applies: read-out: GI. Summed up:
(§2)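 U2OS monolayers grown for 24 h, then infected with tissue-derived trypomastigotes of T. cruzi Y strain. Compounds were added 24 h after infection at 50 μM (single-point) or in dose-response, with 72 h exposure. Plates were fixed, stained and analysed by high-content imaging; activity was normalized to infected and non-infected controls. Means of at least two experiments; benznidazole as reference.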

The target in data set [10] is T2, Pteridine reductase, putative (Trypanosoma brucei) (UniProt Q581W1).
T2 sequence (whole entry): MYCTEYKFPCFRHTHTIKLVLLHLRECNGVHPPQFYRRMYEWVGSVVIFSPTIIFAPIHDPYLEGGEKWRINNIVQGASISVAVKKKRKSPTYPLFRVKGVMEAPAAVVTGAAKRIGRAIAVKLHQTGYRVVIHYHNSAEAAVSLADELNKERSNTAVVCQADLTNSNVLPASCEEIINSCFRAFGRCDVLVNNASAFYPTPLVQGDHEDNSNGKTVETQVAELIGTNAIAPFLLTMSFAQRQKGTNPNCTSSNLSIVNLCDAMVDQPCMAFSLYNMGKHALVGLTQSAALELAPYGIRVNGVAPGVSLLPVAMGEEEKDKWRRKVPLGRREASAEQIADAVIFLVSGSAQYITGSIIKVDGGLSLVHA
The data set is described as follows: Inhibition of Trypanosoma brucei PTR1 at 50 uM using H2B as substrate in presence of NADPH by photometric analysis relative to control.

A short description of data set [11]: Cytotoxicity against human U2OS cells assessed as viable cells at 50 uM after 72 hrs by MTT assay relative to control. Type of data set: cell-based. As to conditions: read-out: Activity.
Data set [12] deals with Trypanosoma cruzi. The data set is described as follows: Antitrypanosomal activity against Trypanosoma cruzi amastigote form infected in human U2OS cells assessed as parasite growth inhibition after 72 hrs. The data set is classed as functional, organism-based. A digest of the protocol: as §2
Data set [13] deals with Trypanosoma brucei. The data set is described as follows: Antitrypanosomal activity against Trypanosoma brucei Lister 427 bloodstream form at 10 uM after 72 hrs by resazurin dye-based assay relative to control. Type of data set: functional.
Data set [14] addresses T3, Pteridine reductase 1 (Leishmania major) (UniProt Q01782).
T3 sequence (whole entry): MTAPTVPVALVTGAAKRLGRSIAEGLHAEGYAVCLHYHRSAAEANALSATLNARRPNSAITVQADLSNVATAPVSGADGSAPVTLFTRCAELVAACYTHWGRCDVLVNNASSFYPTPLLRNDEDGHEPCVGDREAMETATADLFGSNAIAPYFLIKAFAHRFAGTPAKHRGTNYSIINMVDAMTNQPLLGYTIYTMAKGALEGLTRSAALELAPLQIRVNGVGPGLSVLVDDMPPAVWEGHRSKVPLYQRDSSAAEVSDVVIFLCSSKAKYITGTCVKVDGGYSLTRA
The data set is described as follows: Inhibition of Leishmania major PTR1 at 50 uM using H2B as substrate in presence of NADPH by photometric analysis relative to control.

Data set [15] concerns Trypanosoma brucei. As to the kind of experiment: Antitrypanosomal activity against Trypanosoma brucei Lister 427 bloodstream form assessed as parasite growth inhibition at 50 uM after 72 hrs by SYBR Green assay relative to control. The data set is classed as functional.
Data set [16] is described as follows: Cytotoxicity against human 786-O cells assessed as inhibition of mitochondrial viability at 10 uM after 6 hrs by CMXRos staining based assay relative to control. Type of data set: cell-based, 786-0. The following applies: read-out: INH. A digest of the protocol: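 Mitochondrial toxicity monitored by MitoTracker Red CMXRos uptake and high-content imaging; compound at 10 μM, triplicate.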

Data set [17] has as its target CYP2C19 (Homo sapiens, UniProt P33261). As to the kind of experiment: Inhibition of human microsomal CYP2C19 expressed in baculovirus infected BTI-TN-5B1-4 cells at 10 uM incubated for 30 mins by luciferase assay relative to control. Type of data set: ADME. Summed up:
as §1

Data set [18] can be described thus: Cytotoxicity against human A549 cells assessed as growth inhibition at 10 uM after 48 hrs by CellTiter-Glo assay relative to control; values are per cent of control. As to conditions: A549 cells.
A short description of data set [19]: Selectivity index, ratio of CC50 for human U2OS cells to EC50 for Trypanosoma cruzi amastigote form. The data set is classed as toxicity. The following applies: read-out: Ratio CC50/EC50. A digest of the protocol:
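Selectivity index = CC50 in the human host or cytotoxicity cell line divided by parasite EC50.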

In data set [20] the target is CYP3A4 (Homo sapiens, UniProt P08684). As to the kind of experiment: Inhibition of human microsomal CYP3A4 expressed in baculovirus infected BTI-TN-5B1-4 cells at 10 uM incubated for 30 mins by luciferase assay relative to control. The data set is classed as ADME. Summed up:
as §1

The nature of data set [21]: Cytotoxicity against human U2OS cells assessed as decrease in viable cells after 72 hrs by cell number count in anti-T. cruzi high content imaging assay. As to conditions: U2OS cells.
For data set [22], the system named is Trypanosoma brucei. The data set is described as follows: Potentiation of methotrexate-induced antitrypanosomal activity against Trypanosoma brucei Lister 427 bloodstream form at 10 uM after 72 hrs by resazurin dye-based assay. The data set is classed as functional.
In data set [23] the target is hERG (KCNH2) (Homo sapiens, UniProt Q12809). The data set is described as follows: Inhibition of human ERG at 10 uM incubated for 2 hrs by fluorescence polarisation assay relative to control.
For data set [24], the system named is Trypanosoma brucei. The data set is described as follows: Antitrypanosomal activity against Trypanosoma brucei Lister 427 bloodstream form after 72 hrs by SYBR Green assay. Type of data set: functional, organism-based. The following applies: Lister 427, 72 h.

Each structure is given as a SMILES string. Activity calls are given as the source filed them. The calls are words filed in the database; no cut-off is given here. Where only a bound is given, the exact number is not on record here.

Aurora kinase B, sequence (Q96GD4 whole entry): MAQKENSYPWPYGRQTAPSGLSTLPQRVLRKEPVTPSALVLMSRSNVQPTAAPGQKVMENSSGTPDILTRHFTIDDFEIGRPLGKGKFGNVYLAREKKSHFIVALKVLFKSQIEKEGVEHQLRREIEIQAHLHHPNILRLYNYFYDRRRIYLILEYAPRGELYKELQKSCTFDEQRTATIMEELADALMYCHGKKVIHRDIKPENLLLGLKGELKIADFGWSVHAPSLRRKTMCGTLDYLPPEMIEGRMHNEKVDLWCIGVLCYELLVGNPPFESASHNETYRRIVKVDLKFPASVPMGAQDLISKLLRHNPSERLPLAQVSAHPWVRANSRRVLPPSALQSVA
CYP2C9, sequence (P11712 whole entry): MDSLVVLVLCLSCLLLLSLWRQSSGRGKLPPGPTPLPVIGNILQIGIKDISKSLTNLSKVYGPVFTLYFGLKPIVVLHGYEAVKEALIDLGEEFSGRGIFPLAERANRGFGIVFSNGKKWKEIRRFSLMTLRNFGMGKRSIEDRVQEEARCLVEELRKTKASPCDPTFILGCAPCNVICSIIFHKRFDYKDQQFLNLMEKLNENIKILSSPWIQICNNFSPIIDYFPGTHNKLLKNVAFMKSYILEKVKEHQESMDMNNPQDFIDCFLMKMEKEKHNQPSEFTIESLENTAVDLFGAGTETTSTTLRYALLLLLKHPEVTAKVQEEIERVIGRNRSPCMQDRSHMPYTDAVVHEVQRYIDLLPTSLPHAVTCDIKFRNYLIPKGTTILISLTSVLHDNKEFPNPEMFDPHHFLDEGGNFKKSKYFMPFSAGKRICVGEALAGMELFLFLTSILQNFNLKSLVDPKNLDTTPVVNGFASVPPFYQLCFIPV
CYP2D6, sequence (P10635 whole entry): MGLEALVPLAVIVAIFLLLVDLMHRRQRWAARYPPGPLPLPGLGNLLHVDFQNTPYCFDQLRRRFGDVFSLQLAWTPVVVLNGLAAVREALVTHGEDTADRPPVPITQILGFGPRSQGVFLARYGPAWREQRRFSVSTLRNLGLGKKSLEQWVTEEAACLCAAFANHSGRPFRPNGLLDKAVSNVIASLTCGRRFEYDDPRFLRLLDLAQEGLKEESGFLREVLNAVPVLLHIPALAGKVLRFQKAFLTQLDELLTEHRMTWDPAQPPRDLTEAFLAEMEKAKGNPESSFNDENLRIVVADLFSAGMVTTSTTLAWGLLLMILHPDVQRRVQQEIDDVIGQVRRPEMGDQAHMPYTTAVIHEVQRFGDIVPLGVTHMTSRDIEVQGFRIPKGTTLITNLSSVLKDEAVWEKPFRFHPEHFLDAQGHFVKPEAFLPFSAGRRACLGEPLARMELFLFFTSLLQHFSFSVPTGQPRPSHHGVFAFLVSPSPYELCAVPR
hERG (KCNH2), sequence (Q12809 whole entry): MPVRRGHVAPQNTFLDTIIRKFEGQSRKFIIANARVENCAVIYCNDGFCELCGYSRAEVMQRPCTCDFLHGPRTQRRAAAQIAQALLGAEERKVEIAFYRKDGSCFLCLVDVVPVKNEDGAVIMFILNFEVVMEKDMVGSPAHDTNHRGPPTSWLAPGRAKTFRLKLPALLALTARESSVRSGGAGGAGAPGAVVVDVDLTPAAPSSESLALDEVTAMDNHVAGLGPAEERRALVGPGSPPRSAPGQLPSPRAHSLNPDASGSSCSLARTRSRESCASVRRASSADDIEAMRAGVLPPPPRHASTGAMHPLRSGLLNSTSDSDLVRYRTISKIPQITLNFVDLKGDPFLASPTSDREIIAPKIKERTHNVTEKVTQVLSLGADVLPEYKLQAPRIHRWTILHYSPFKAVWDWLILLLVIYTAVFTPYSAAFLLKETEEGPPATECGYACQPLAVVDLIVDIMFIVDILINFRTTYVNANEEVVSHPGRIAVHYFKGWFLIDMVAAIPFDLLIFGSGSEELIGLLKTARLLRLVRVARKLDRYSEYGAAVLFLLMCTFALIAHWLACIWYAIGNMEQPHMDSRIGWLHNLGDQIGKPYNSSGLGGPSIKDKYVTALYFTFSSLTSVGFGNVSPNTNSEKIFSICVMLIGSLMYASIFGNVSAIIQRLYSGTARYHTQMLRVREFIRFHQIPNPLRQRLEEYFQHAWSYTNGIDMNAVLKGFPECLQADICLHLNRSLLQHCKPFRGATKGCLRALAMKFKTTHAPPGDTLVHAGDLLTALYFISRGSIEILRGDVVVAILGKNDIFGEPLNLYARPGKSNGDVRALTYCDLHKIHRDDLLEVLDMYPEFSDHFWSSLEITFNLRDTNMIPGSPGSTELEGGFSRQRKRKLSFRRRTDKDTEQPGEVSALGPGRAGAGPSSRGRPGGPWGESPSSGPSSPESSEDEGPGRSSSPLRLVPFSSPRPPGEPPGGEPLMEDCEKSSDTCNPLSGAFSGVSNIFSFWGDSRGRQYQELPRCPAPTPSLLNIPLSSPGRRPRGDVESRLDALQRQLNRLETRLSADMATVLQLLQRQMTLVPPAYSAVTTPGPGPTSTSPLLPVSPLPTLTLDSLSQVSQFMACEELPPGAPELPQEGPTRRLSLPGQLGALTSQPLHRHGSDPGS
CYP2C19, sequence (P33261 whole entry): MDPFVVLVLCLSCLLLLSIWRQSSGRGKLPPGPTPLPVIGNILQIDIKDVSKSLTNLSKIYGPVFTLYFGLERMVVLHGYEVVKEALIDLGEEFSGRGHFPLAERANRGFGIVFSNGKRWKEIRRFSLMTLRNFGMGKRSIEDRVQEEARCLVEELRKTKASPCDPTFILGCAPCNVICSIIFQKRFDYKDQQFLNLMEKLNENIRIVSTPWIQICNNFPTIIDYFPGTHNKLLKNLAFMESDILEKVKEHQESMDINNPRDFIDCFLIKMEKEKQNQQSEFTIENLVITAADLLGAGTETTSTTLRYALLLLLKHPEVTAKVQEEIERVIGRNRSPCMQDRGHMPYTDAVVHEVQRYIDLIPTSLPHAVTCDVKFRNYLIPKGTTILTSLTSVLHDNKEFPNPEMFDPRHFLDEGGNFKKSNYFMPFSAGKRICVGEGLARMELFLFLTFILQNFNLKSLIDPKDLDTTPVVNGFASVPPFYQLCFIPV
CYP3A4, sequence (P08684 whole entry): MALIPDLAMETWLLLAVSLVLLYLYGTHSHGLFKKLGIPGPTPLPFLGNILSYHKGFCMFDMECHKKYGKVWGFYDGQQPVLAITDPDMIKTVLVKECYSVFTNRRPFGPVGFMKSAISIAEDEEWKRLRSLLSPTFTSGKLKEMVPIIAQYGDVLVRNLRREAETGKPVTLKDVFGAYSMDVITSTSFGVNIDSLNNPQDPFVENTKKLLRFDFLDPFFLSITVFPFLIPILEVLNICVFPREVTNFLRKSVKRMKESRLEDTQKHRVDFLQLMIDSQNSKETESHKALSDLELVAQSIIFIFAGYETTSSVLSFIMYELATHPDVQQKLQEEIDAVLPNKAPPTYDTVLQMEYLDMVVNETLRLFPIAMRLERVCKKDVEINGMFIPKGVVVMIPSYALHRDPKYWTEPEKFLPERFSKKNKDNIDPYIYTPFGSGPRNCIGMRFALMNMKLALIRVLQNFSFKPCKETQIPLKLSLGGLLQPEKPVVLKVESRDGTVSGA

As a reminder, the inhibition is the change of the read-out against control, counted positive when it falls. By EC50 is commonly meant the concentration needed to bring the measured effect to its halfway point. What is called CC50 is the concentration giving 50% cytotoxicity. Turning to `NC(=S)N/N=C/c1ccco1`, the inhibition of growth at 50 µM in data set [1] worked out at 26.9%; in data set [9], 93.6%. Also, the cell growth (% of control) at 48 h, 10 µM in data set [2] stood at 106%; in data set [18], 124%. Also, in data set [3], the inhibition at 0.75 h, 10 µM is -8.76%. Also, the viability at 72 h, 100 µM in [4] came to 92.9%. For the same compound, the inhibition at 0.5 h, 10 µM is -12.2% in data set [5]; -43.1% in [6]; -0.31% in data set [8]; -43.2% in data set [17]; -12.2% in [20]. Besides, the Activity in data set [7] stood at 24%; in data set [13], 3.33%. The results for the inhibition in data set [10] and in data set [14] were 3.99% and 14.8%, respectively. The viability at 72 h, 50 µM in data set [11] was 112%. Also, in [12], the EC50 worked out at 1.87 µM. Also, the “growth inhibition (GI)” value in [15] was “inactive”. Besides, the cytotoxicity at 6 h, 10 µM in [16] was -4.4%. In data set [19], the selectivity ratio is over 1. The 50% cytotoxic concentration (CC50) at 72 h in data set [21] is over 44 µM. In addition, the PF in [22] stood at 0.87. For the same compound, in data set [23], the inhibition at 2 h, 10 µM is -7.97%.

As for `NC(=S)N/N=C/c1ccc2ncccc2c1`, the inhibition of growth at 50 µM turned out to be 36% in data set [1]; 53.8% in [9]; 84.2% in [15] (Lister 427, 72 h, read-out: GI). Further, the cell growth (% of control) at 48 h, 10 µM came out at 143% in data set [2] and 145% in [18]. Moreover, the inhibition at 0.75 h, 10 µM in data set [3] was 0.46%. Further, the viability at 72 h, 100 µM in [4] turned out to be 63.7%. Besides, the inhibition at 0.5 h, 10 µM in data set [5] is 3.32%; in data set [6] it was 2.28%; in data set [8], 25.2%; in data set [17] it was -34.6%; in data set [20], -13.5%. Also, the figures for the Activity in data set [7] and in [13] were 91.17% and 3.83%, respectively. The inhibition in data set [10] was found to be 11.2%; in [14] it was 12.2%. In [11], the viability at 72 h, 50 µM amounted to 72.5%. Moreover, in [16], the cytotoxicity at 6 h, 10 µM is -6.48%. Also, in [24], the EC50 turned out to be 34.4 µM. For the same compound, the PF in data set [22] worked out at 3.25. Besides, in data set [23], the inhibition at 2 h, 10 µM is -13.2%.

(Values after ChEMBL document CHEMBL4196006, “Aryl thiosemicarbazones for the treatment of trypanosomatidic infections” (Eur J Med Chem, 2018).)
